TRPC4 potent: TRPC4 (mouse) allosteric potentiation. Q9QUQ5. HEK293 TRPC4beta/mu-opioid, DAMGO EC20, Fluo-4 Ca2+ flux; active compounds read high. B-score at 10 µM. 0.42% of 310,000 active;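 active means B-score of calcium response area above 5 SD of library B-scores, with initial fluorescence ratio within 5 SD of library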
TRPC6 act: activators of mouse TRPC6 channel; Q61143; HEK293-TRPC6 membrane potential dye fluorescence; active compounds read high; B-score at 10 µM; 0.13% of 310,000 active; AID 2550;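 active means B-score of the integrated fluorescence ratio above library mean plus 3 SD, and starting fluorescence ratio within library mean plus 5 SD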;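 further: higher score means more depolarization so channel activation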
Target sequence (Q61143 whole entry, looked up): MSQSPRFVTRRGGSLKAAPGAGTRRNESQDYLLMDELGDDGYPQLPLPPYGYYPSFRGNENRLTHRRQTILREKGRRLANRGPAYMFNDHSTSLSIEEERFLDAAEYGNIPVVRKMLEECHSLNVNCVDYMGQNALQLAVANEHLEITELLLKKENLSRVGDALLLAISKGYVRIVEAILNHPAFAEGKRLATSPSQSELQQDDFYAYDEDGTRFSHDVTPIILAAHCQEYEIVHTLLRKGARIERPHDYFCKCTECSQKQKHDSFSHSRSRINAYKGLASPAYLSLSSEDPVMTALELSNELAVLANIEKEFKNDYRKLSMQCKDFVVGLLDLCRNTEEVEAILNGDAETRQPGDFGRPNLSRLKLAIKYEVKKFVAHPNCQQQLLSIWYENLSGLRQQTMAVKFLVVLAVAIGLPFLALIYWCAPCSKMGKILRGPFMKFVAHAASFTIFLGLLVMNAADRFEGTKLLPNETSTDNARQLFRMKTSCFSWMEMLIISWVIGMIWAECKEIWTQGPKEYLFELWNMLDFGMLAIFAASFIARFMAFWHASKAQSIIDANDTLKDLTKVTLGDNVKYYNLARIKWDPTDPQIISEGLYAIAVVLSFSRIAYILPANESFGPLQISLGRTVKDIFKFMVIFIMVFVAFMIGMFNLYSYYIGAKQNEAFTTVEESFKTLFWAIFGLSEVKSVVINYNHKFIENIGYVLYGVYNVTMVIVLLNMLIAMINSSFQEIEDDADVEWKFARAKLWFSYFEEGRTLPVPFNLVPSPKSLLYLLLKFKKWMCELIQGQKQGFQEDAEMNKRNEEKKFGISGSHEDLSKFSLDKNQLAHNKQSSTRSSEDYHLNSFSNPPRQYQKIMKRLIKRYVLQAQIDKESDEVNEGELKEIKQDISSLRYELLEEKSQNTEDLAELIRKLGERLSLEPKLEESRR
TRPC6 inhibitor: mouse TRPC6 channel inhibition | HEK293-TRPC6, membrane potential dye, ACh-evoked depolarization; active compounds read low | B-score at 10 µM | 1.1% of 310,000 active;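 active means B-score under library mean minus 3 SD, initial fluorescence not abnormally high, positive integrated signal ratio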;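 further: B-score derived from integrated fluorescence ratio over the kinetic read; more negative B-score means stronger inhibition of depolarization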
TRPC4 block: blocks the mouse TRPC4 cation channel; B-score at 10 µM; HEK293 TRPC4beta/mu-opioid, DAMGO-evoked Fluo4 calcium flux; active compounds read low; 0.39% of 300,000 active; AID 2247;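 active means B-score over 3 SD under the library average, no early fluorescence shift, positive overall ratio signal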
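Signal: kinetic Fluo4 fluorescence imaging of calcium influx. Material: stable TRPC4beta/mu-opioid receptor HEK293 cells. Probe or stimulus: DAMGO in two steps, submaximal then maximal.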
TRPC4 act: TRPC4 (mouse) channel activation; 0.49% of 310,000 active; HEK293 TRPC4beta/mu-opioid, Fluo4 calcium fluorescence; active compounds read high; B-score at 10 µM; Q9QUQ5;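 active means B-score above 5 SD of library B-scores, and initial fluorescence ratio not above library mean plus 5 SD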;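 further: positive B-score marks a calcium rise read as TRPC4 activation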
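Technique: kinetic Fluo4 calcium fluorescence; Test system: TRPC4beta and mu-opioid receptor HEK293 stable cells; Measure: B-scored integrated calcium fluorescence ratio; Benchmarks: low control buffer alone, high control maximal DAMGO; Schedule: 45 min room-temperature Fluo4 loading, 110 s read.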
TRPC4 sel inh 2: second check of whether TRPC6 inhibitors also affect mouse TRPC4; shares compounds with TRPC6 inhibitor; HEK293 TRPC4/MOR, membrane potential dye fluorescence; channel activated by saturating DAMGO dose; inhibition, % at 10 µM; 42% of 920 active; AID 2776;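 active means compounds whose fluorescence signal differed from control wells by over 3 SD, either direction, in both duplicate plates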
TRPC4 spec: selectivity of TRPC6 inhibitors: effect on mouse TRPC4 | AID 2777 | 61% of 920 active | shares compounds with TRPC6 inhibitor | activity change, negative = inhibition, % at 10 µM | HEK293 TRPC4/mu-opioid, membrane potential fluorescence;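 active means rise or fall in signal beyond 3 SD of buffer-only wells in both replicate plates, either sign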;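 further: integrated kinetic ratio of fluorescence range over baseline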
HEK293 MPD ctr 2-1: second check of TRPC6 inhibitor effects in parental HEK293 cells | signal change vs control, % at 10 µM | parental HEK293 membrane potential dye fluorescence; maximal acetylcholine challenge after compound addition | shares compounds with TRPC6 inhibitor | 31% of 920 active | AID 2779;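 active means membrane potential signal moving either way by over 3 SD of the maximum-effect control, in both duplicate plates, meaning non-specific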
HEK293 MPD ctr-1: checks TRPC6 inhibitor effects in parental HEK293 cells; shares compounds with TRPC6 inhibitor; parental HEK293 membrane potential dye fluorescence; membrane potential signal change, % at 10 µM; 60% of 920 active; AID 2780;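 active means membrane potential signal shifting up or down by more than 3 SD of buffer-only wells, on both duplicate plates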
HEK293 MPD ctr-2: counter-screen for TRPC6 modulators: effect in parental HEK293 cells; 51% of 2,400 active; shares compounds with TRPC6 inhibitor; membrane potential signal change, % at 10 µM; membrane potential dye fluorescence; AID 488924;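 active means membrane potential signal moves up or down beyond 5 SD from buffer-only wells, on both duplicate plates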
HEK293 MPD ctr 2-2: parental HEK293 nonspecific activity of TRPC6 modulators, second screen. shares compounds with TRPC6 inhibitor. membrane potential dye fluorescence; after compound, maximal acetylcholine stimulation. inhibition, % at 10 µM. 14% of 2,400 active;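 active means membrane potential signal drops by more than 5 SD from the mean control signal, in both duplicate plates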
TRPC4 ctr mod: mouse TRPC4 off-target activity of TRPC6 modulators | shares compounds with TRPC6 inhibitor | HEK293 TRPC4/mu-opioid, membrane potential fluorescence | percent change from control (negative = decrease, positive = increase), % at 10 µM | 69% of 2,400 active;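 active means membrane potential signal moved up or down beyond 5 SD of buffer control wells, in both duplicate plates, actives on both sides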
TRPC4 ctr inh 2: second selectivity test of TRPC6 modulators against mouse TRPC4; inhibition, % at 10 µM; shares compounds with TRPC6 inhibitor; 55% of 2,400 active; HEK293 TRPC4/mu-opioid, membrane potential dye fluorescence; stimulated with maximal-effect DAMGO; AID 488928;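 active means drop in membrane potential signal beyond 5 SD of the control wells in both duplicate plates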;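 further: TRPC4 counter screen for TRPC6 hits run under conditions tuned for TRPC6 not TRPC4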
TRPC6 inh conf: mouse TRPC6 inhibitor confirmation; shares compounds with TRPC6 inhibitor; HEK293-TRPC6, membrane potential dye, ACh-evoked depolarization; inhibition, % at 10 µM; 43% of 3,300 active;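 active means fluorescence ratio falls more than 5 SD below the full-stimulation control mean, in both duplicate runs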;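 further: integrated fluorescence ratio of peak minus minimum over baseline after agonist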
TRPC6 act confirm: mouse TRPC6 activator confirmation | HEK293-TRPC6 membrane potential dye fluorescence, FDSS | activation, % at 10 µM | 11% of 2,800 active | shares compounds with TRPC6 inhibitor | AID 488961;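 active means ratio signal rise beyond 5 SD above unstimulated control wells' mean, seen in both duplicate runs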
Of the large screens only hits and unclear results are named; the others gave an inactive call (follow-up assays come after a bar, where shown). This is a sample that favours compounds with a hit; in the whole collection about 2.3% have one here.

N=c1c(C(=O)NCc2ccc(F)cc2)cc2c(=O)n3ccccc3nc2n1Cc1cccnc1	TRPC6 inhibitor -5.8 | HEK293 MPD ctr-2 inactive | HEK293 MPD ctr 2-2 inactive | TRPC4 ctr mod -34% | TRPC4 ctr inh 2 inactive | TRPC6 inh conf 52% | TRPC6 act confirm inactive
O=C(COc1ccc2ccccc2c1CN1CCOCC1)N1CCc2ccccc21	TRPC6 inhibitor -7.2 | TRPC4 sel inh 2 26% | TRPC4 spec inactive | HEK293 MPD ctr 2-1 inactive | HEK293 MPD ctr-1 1.3% | TRPC6 inh conf 88% | TRPC6 act confirm inactive
CCCN(CCC)S(=O)(=O)c1cccc(-c2csc(C)n2)c1	none
CCn1c2c(c(=N)c3c1CCC3)CCCC2	TRPC6 inhibitor -5.31 | HEK293 MPD ctr-2 -283.5% | HEK293 MPD ctr 2-2 inactive | TRPC4 ctr mod -48.5% | TRPC4 ctr inh 2 31.0% | TRPC6 inh conf inactive | TRPC6 act confirm inactive
CCN(CC)c1ccc(N=C2C(=O)Nc3ccccc32)cc1	TRPC6 inhibitor -7.53 | HEK293 MPD ctr-2 -261.0% | HEK293 MPD ctr 2-2 inactive | TRPC4 ctr mod -40.5% | TRPC4 ctr inh 2 89.0% | TRPC6 inh conf 76.0% | TRPC6 act confirm inactive
CC(C)CCNC(=O)C(c1ccco1)N(Cc1cccs1)C(=O)Cn1nnc2ccccc21 (stereo unspecified)	TRPC6 act 14.9 | HEK293 MPD ctr-2 281.0% | HEK293 MPD ctr 2-2 inactive | TRPC4 ctr mod 72.0% | TRPC4 ctr inh 2 inactive | TRPC6 inh conf inactive | TRPC6 act confirm 98.0%
CN(C)CCCN(C(=O)c1ccc(S(=O)(=O)N(C)C)cc1)c1nc2cc3c(cc2s1)OCO3	TRPC6 inhibitor -5 | HEK293 MPD ctr-2 inactive | HEK293 MPD ctr 2-2 inactive | TRPC4 ctr mod -14% | TRPC4 ctr inh 2 55% | TRPC6 inh conf inactive | TRPC6 act confirm inactive
CCOc1ccc(NC(=O)C2C(C(=O)O)C3(Cl)C(Cl)=C(Cl)C2(Cl)C3(Cl)Cl)cc1 (stereo unspecified)	TRPC6 act 13 | HEK293 MPD ctr-2 250% | HEK293 MPD ctr 2-2 inactive | TRPC4 ctr mod 33% | TRPC4 ctr inh 2 inactive | TRPC6 inh conf inactive | TRPC6 act confirm 106%
O=C(Cn1c(-c2ccccc2)c[n+]2ccsc12)c1ccc([N+](=O)[O-])cc1	TRPC6 inhibitor -5.33, TRPC4 block -7, TRPC4 act 50 | HEK293 MPD ctr-2 -198.0% | HEK293 MPD ctr 2-2 inactive | TRPC4 ctr mod 35.0% | TRPC4 ctr inh 2 90.5% | TRPC6 inh conf inactive | TRPC6 act confirm inactive
CC(C)(C)NCC(O)(c1ccc(Cl)cc1)c1ccc(Cl)cc1	none
O=C(c1cccc(Br)c1)N1CCN(S(=O)(=O)N2CCCCC2)CC1	none
Cc1ccc(S(=O)(=O)/N=C(/c2ccccc2)N2CCOCC2)c(C)c1	none
CC(C)N(CC#CC(O)(c1ccccc1)c1ccccc1)CCO	none
CCOC(=O)C1(Cc2ccccc2)CCN(Cc2csc(C(C)=O)c2)CC1	none
Cc1nc2nc(CNC(=O)OC(C)(C)C)nn2c(C)c1CCC(=O)Nc1ccc2c(c1)OCO2	none
CC1=CC(=O)O[C@@H]1[C@@]1(C)C[C@H]2OC(=O)C[C@H]3[C@@H](C)C(=O)C(O)=C1[C@@]23CO	none
Cc1cnc(NC(=O)C2CC(=O)N(c3cccc(Cl)c3)C2)s1 (stereo unspecified)	none
COc1cc2nc(Nc3cccc(F)c3)nc(N)c2cc1OC	TRPC6 inhibitor -6.5 | HEK293 MPD ctr-2 inactive | HEK293 MPD ctr 2-2 inactive | TRPC4 ctr mod inactive | TRPC4 ctr inh 2 47% | TRPC6 inh conf 52% | TRPC6 act confirm inactive
CCCc1c(O)nc(SCC(=O)N2CCCCC2)[nH]c1=O	none
COc1cc(C(=O)OCC(=O)Nc2c(F)c(F)c(F)c(F)c2F)cc(OC)c1OC	TRPC6 inhibitor -5.4 | HEK293 MPD ctr-2 inactive | HEK293 MPD ctr 2-2 inactive | TRPC4 ctr mod inactive | TRPC4 ctr inh 2 inactive | TRPC6 inh conf inactive | TRPC6 act confirm inactive
O=C(c1cccs1)N1CCC(c2nc3c(nnn3Cc3c(Cl)cccc3Cl)c(=O)[nH]2)CC1	TRPC6 inhibitor -5.4 | HEK293 MPD ctr-2 inactive | HEK293 MPD ctr 2-2 inactive | TRPC4 ctr mod inactive | TRPC4 ctr inh 2 inactive | TRPC6 inh conf inactive | TRPC6 act confirm inactive
Cc1oc(-c2ccccc2F)nc1CS(=O)CC(=O)NC1CC1 (stereo unspecified)	none
O=[N+]([O-])c1cc(Br)c(Nc2ccccc2)c([N+](=O)[O-])c1	none
CCOC(=O)C1CCN(C(=O)c2ccccc2NS(=O)(=O)c2ccccc2)CC1	none
COc1ccc(C(C(=O)NC2CCCC2)N(CC2CCCO2)C(=O)Cn2nnc(-c3ccc(C)o3)n2)cc1 (stereo unspecified)	TRPC6 inhibitor -6.2 | HEK293 MPD ctr-2 inactive | HEK293 MPD ctr 2-2 inactive | TRPC4 ctr mod inactive | TRPC4 ctr inh 2 inactive | TRPC6 inh conf inactive | TRPC6 act confirm inactive
Cc1ccccc1N1CCN(CCC(=O)Nc2ccc(F)cc2)CC1	none
CCCc1cc(-c2[nH]ncc2-c2ccc3c(c2)OCCCO3)c(O)cc1O	TRPC6 inhibitor -8.03 | TRPC4 sel inh 2 inactive | TRPC4 spec inactive | HEK293 MPD ctr 2-1 208.0% | HEK293 MPD ctr-1 inactive | TRPC6 inh conf 62.8% | TRPC6 act confirm inactive
O=C(CC1C(=O)NCCN1Cc1cccc(F)c1F)NCCCC1CCCC1 (stereo unspecified)	none
CN(C)C/C=C/C(O)(c1ccccc1)c1ccccc1	TRPC6 inhibitor -7.59 | TRPC4 sel inh 2 inactive | TRPC4 spec inactive | HEK293 MPD ctr 2-1 inactive | HEK293 MPD ctr-1 1.3% | TRPC6 inh conf 60.6% | TRPC6 act confirm inactive
CN(C)CCn1c(C(=O)Nc2ccccc2)cc2ccccc21	TRPC6 inhibitor -7.8 | TRPC4 sel inh 2 48% | TRPC4 spec -17% | HEK293 MPD ctr 2-1 inactive | HEK293 MPD ctr-1 -235% | TRPC6 inh conf inactive | TRPC6 act confirm inactive

Bioassay records (PubChem BioAssay)
